Experimental data reported in ChEMBL document CHEMBL1149859, “Proteasome inhibition by peptide-semicarbazones” (Bioorg Med Chem, 2008).
Active and inactive are the calls of the source. The calls are words filed in the database; no cut-off is given here.

What was measured:
[1] = system: A549; assay: Inhibition of TNF-alpha-induced NF-kappaB transcriptional activation in human A549 cells by SEAP reporter gene assay; type: functional, cell-based
How it was run: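 A549 cells stably transfected with a pNF-κB-SEAP reporter, seeded at 2 × 10^4/well and attached overnight. Preincubated 5 h with compound at 100, 30, 10, 3, 1, 0.3, 0.1 and 0 µM, then stimulated with 10 ng/ml TNF-α for 22 h. Supernatant SEAP read by chemiluminescence; viability checked in parallel with CellTiter-Blue.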

[2] = system: PBMC; assay: Antiproliferative activity against human peripheral blood mononuclear cells after 48 hrs by ELISA; type: cell-based
How it was run: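 Human PBMC isolated by density gradient, 100,000–200,000 cells/well in RPMI 1640 with 10% heat-inactivated FBS. Stimulated with 20 µg/ml PHA-L and exposed to compound at 0.4–50 µM for 48 h at 37 °C, 5% CO2. BrdU (10 µM) added for a further 4 h. Cells fixed and DNA denatured; incorporated BrdU detected with anti-BrdU-POD.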

[3] = Inhibition of human 20S proteasome by fluorescence spectroscopy
How it was run: (§1)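 20S proteasome (1.3 µg) activated in 25 mM Hepes pH 7.5, 0.5 mM EDTA, 0.033% SDS for 10 min at room temperature. Added to compound in DMSO with 75 µM Suc-LLVY-AMC. AMC release followed 20 min at 30 °C (ex 360, em 465 nm) as RFU/min. IC50 from eight concentrations, triplicates on one day.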

[4] = Inhibition of chymotrypsin-like site of human 20S proteasome; how it was run: as §1
[5] = Inhibition of peptidylglutamyl peptide hydrolyzing site of human 20S proteasome
How it was run: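 Peptidylglutamyl-peptide hydrolysing activity of SDS-activated 20S proteasome (1.3 µg; 25 mM Hepes pH 7.5, 0.5 mM EDTA, 0.033% SDS, 10 min preincubation at room temperature). Substrate was 75 µM Z-LLE-βNA with compound in DMSO. Fluorescence followed 20 min at 30 °C as RFU/min. IC50 from eight concentrations, triplicates on one day.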

Structure (SMILES) | Activity [1] | IC50 [2] | IC50 [3] | EC50 [1] | IC50 [4] | IC50 [5]
O=C1CN(/N=C/[C@H](Cc2ccccc2)NC(=O)[C@H](Cc2c[nH]c3ccccc23)NC(=O)[C@H](Cc2c[nH]c3ccccc23)NC(=O)CCCCC2SCC3NC(=O)NC32)C(=O)N1 (stereo partly drawn) | inactive | 29000 nM | 100 nM |  |  | 
O=C1CN(/N=C/[C@H](Cc2ccccc2)NC(=O)[C@H](Cc2c[nH]c3ccccc23)NC(=O)[C@H](Cc2c[nH]c3ccccc23)NC(=O)OCc2ccncc2)C(=O)N1 |  |  | 1600 nM | 4900 nM |  | 
O=C1CN(/N=C/[C@H](Cc2ccccc2)NC(=O)[C@H](Cc2c[nH]c3ccccc23)NC(=O)[C@H](Cc2c[nH]c3ccccc23)NC(=O)CCc2ccc(O)cc2)C(=O)N1 |  |  | 100 nM | 8700 nM |  | 
NC(=O)N/N=C/[C@H](Cc1c[nH]c2ccccc12)NC(=O)[C@H](Cc1c[nH]c2ccccc12)NC(=O)[C@H](Cc1c[nH]c2ccccc12)NC(=O)OCc1ccccc1 |  | 1400 nM | 100 nM | 1800 nM | 100 nM | 3700 nM
NC(=O)N/N=C/[C@H](Cc1ccccc1)NC(=O)[C@H](Cc1c[nH]c2ccccc12)NC(=O)[C@H](Cc1c[nH]c2ccccc12)NC(=O)OCc1ccccc1 |  |  | 200 nM | 5800 nM |  | 
O=C1CN(/N=C/[C@H](Cc2ccccc2)NC(=O)[C@H](Cc2c[nH]c3ccccc23)NC(=O)[C@H](Cc2c[nH]c3ccccc23)NC(=O)OCc2ccccc2)C(=O)N1 |  | 700 nM | 200 nM | 400 nM | 200 nM | 1200 nM
O=C1CN(/N=C/[C@H](Cc2c[nH]c3ccccc23)NC(=O)[C@H](Cc2c[nH]c3ccccc23)NC(=O)[C@H](Cc2c[nH]c3ccccc23)NC(=O)OCc2ccccc2)C(=O)N1 |  |  | 1100 nM | 3000 nM |  | 
O=C1CN(/N=C/[C@@H](Cc2ccccc2)NC(=O)[C@H](Cc2c[nH]c3ccccc23)NC(=O)[C@H](Cc2c[nH]c3ccccc23)NC(=O)OCc2ccccc2)C(=O)N1 |  |  | 400 nM | 800 nM |  | 
